Results pooled from the literature.
Each line is one published result; the experiments were not run side by side.
Effect on: metabolic stability
Host: mouse

SMILES | matrix | concentration | pH | half-life [min]
O=c1c2c([nH]c3c(Oc4ccc(OC(F)(F)F)cc4)cccc13)CCCC2 | liver microsomes | 1 µM | pH 7.4 | > 60
O=C(O)Cc1ccccc1Nc1c(Cl)cccc1Cl | liver microsomes |  |  | 44.4
CC(C)(C)OC(=O)N1CCC(Oc2ccc3c(=O)c4c(F)cc(Cl)cc4[nH]c3c2)C1 (stereo not shown) | liver microsomes | 1 µM | pH 7.4 | > 60
O=C(Oc1coc(CSc2ncccn2)cc1=O)c1ccc([N+](=O)[O-])cc1 | liver microsomes |  |  | < 1
CCN(CC)CCNC(=O)c1c(C)[nH]c(/C=C2\C(=O)Nc3ccc(F)cc32)c1C | liver microsomes |  |  | 17
CC(C)(C)OC(=O)N1CCC(Oc2ccc3c(=O)c4c(Cl)cc(F)cc4[nH]c3c2)CC1 | liver microsomes | 1 µM | pH 7.4 | > 60
C=CCn1c(=O)c2cnc(Nc3ccc(N4CCN(C)CC4)cc3)nc2n1-c1ccc2c(n1)[C@@](O)(CC)CC2 | liver microsomes |  |  | 77
O=c1c2cc(Cl)c(CO)cc2[nH]c(=S)n1Cc1cccnc1 | liver microsomes | 1 µM | pH 7.4 | 29.5
Cc1cc(-c2ccnc3[nH]cc(F)c23)ccc1[C@@]1(O)[C@H](C)CNC[C@@H]1C | liver microsomes |  |  | 8
CCCCCCOc1ccc2c(=O)c3c([nH]c2c1)CCCC3 | liver microsomes | 1 µM | pH 7.4 | 11.8
C[C@@H]1CNC[C@H](C)[C@@]1(O)c1ccc(-c2ccnc3[nH]cc(F)c23)cc1F | liver microsomes |  |  | 30.1
OCc1ccc(-c2nn(Cc3ccccc3)c3ccccc23)o1 | hepatocytes |  |  | 1.89
Cc1ccc(CCC(=O)Nc2nnc(S(N)(=O)=O)s2)cc1 | liver microsomes |  |  | > 120
CC(C)c1cc(C(=O)NCCN)c2cnn(C(C)C)c2n1 | liver microsomes |  |  | > 145
C[C@@H]1CNC[C@H](C)[C@@]1(O)c1ccc(-c2ccnc3[nH]cc(F)c23)cc1 | liver microsomes |  |  | 49
O=c1c2ccc(OCc3ccc(OC(F)(F)F)cc3)cc2[nH]c2cc(Cl)cc(F)c12 | liver microsomes | 1 µM | pH 7.4 | > 60

SMILES | matrix | concentration | pH | half-life [min]
Cc1[nH]c(C)c(S(=O)(=O)Nc2ccc(C(F)(F)F)c(Cl)c2)c1C(=O)N1CCC(F)(F)C1 | liver microsomes |  |  | 11.7
O=C1CCC(N2Cc3cc(C4CCN(Cc5ccccc5)CC4)ccc3C2=O)C(=O)N1 (stereo not shown) | liver microsomes | 1 µM |  | > 60
COc1ccc(Cn2cc(CO[C@@H]3O[C@H]4[C@H](OC[C@H]4O)[C@H]3O)nn2)cc1 | liver microsomes |  |  | 120
O=c1c2cc(Cl)ccc2[nH]c(=S)n1Cc1ccc(-c2nnn[nH]2)nc1 | liver microsomes | 1 µM | pH 7.4 | > 186
Nc1nnc(-c2ccccc2O)cc1N1CCN(Cc2ccc(N3CCN(CCOc4cccc5c4C(=O)N(C4CCC(=O)NC4=O)C5=O)CC3)c(F)c2)CC1 (stereo not shown) | liver microsomes | 1 mM |  | 46
Cc1cc(-c2ccnc3[nH]cc(F)c23)cc(F)c1[C@@]1(O)[C@H](C)CN(C2CCS(=O)(=O)CC2)C[C@@H]1C | liver microsomes |  |  | 45.9
CC(C)C(=O)OCc1cc2[nH]c(=S)n(Cc3cccnc3)c(=O)c2cc1Cl | liver microsomes | 1 µM | pH 7.4 | < 5
COc1ccc(Oc2ccc3c(=O)c4c(F)cc(Cl)cc4[nH]c3c2)cc1 | liver microsomes | 1 µM | pH 7.4 | > 60
NC(=NCCC[C@@H](C(=O)NCc1ccccc1)n1cc(-c2ccc(-c3ccccc3)cc2)nn1)c1ccc([N+](=O)[O-])o1 | liver microsomes |  |  | 120
CN1CCC(Oc2ccc3c(=O)c4c(F)cc(Cl)cc4[nH]c3c2)CC1 | liver microsomes | 1 µM | pH 7.4 | > 60
O=c1c2cc(Cl)ncc2[nH]c(=S)n1Cc1cccnc1 | liver microsomes | 1 µM | pH 7.4 | 89.7
CC(=O)N1C[C@@H](C)[C@](O)(c2c(C)cc(-c3ccnc4[nH]cc(F)c34)cc2F)[C@@H](C)C1 | liver microsomes |  |  | 3.5
NS(=O)(=O)c1nnc(NC(=O)C2CCCC3(CCCCC3)C2)s1 (stereo not shown) | liver microsomes |  |  | 58.8
CCN(CC)CCCOc1ccc2c(=O)c3c([nH]c2c1)CCCC3 | liver microsomes | 1 µM | pH 7.4 | > 60
CCN(CC)CCNC(=O)c1c(C)[nH]c(/C=C2\C(=O)Nc3ccc(F)cc32)c1C | liver microsomes | 1 µM | pH 7.4 | 14
